Measurements from ChEMBL document CHEMBL1134459 (J Med Chem, 2001).

How the values were obtained:
[1] = molecular target: Intercellular adhesion molecule 1 (Homo sapiens, UniProt P05362); experiment: Inhibition of intercellular adhesion molecule-1 (ICAM1) in human endothelial cells; format: cell-based, Endothelial cell
In short: (§1)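 Whole-cell ELISA on primary HUVECs plated at 5 × 10^4 cells/mL in EBM/2% FBS with growth supplements. Compound preincubated 24 h at 37 °C, then inducer added (TNFα at 5 ng/mL final, or IL-1β or PMA in its place) for 6 h at 37 °C. Mouse monoclonal anti-E-selectin, anti-ICAM-1 or anti-VCAM-1 was applied overnight at 4 °C, then HRP anti-mouse IgG. Detection with OPD, A490. Triplicate assays.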

E-selectin = molecular target: T1, E-selectin (Homo sapiens, UniProt P16581); experiment: Inhibition of selectin E in human endothelial cells; format: cell-based, Endothelial cell; in short: as §1
T1 sequence (P16581 whole entry): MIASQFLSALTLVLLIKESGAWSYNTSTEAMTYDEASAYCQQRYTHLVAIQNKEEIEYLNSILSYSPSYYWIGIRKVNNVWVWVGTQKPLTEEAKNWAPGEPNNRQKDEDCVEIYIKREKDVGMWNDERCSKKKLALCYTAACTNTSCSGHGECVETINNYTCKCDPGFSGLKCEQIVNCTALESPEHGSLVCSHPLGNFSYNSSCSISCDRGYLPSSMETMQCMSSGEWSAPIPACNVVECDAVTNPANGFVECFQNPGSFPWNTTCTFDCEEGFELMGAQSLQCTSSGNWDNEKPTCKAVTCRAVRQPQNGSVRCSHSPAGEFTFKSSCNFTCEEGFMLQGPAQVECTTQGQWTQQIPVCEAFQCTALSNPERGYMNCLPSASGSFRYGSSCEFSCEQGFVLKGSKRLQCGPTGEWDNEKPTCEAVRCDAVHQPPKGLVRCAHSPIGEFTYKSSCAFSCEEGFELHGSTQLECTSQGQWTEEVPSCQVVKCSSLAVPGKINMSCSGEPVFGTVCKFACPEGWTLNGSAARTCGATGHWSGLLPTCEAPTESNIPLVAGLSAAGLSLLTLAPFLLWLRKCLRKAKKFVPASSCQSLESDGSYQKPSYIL

[2] = Toxicity in HUVEC cell lysates.; format: cell-based, Lysate; conditions: human

Sequence of Intercellular adhesion molecule 1 (P05362 whole entry): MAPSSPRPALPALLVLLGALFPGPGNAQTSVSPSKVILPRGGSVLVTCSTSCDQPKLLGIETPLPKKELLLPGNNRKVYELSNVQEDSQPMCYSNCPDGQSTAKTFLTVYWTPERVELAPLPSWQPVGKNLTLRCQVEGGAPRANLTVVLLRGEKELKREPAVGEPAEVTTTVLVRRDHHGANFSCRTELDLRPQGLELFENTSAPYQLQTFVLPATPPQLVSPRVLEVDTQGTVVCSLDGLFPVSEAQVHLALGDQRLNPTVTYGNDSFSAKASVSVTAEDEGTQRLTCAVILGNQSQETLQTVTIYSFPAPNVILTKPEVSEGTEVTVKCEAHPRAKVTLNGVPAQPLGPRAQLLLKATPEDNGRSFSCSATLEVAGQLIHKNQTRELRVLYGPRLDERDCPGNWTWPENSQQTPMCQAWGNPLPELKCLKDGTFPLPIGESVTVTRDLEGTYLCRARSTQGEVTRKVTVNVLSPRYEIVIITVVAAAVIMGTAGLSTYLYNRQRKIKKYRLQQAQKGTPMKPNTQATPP

Structure (SMILES)	IC50 [1]	IC50 (E-selectin)	IC50 [2]
CNC(=O)c1cc2c(Oc3ccc(N4CCOCC4)cc3)cncc2s1	0.079 µM	0.035 µM	
CNC(=O)c1cc2c(Oc3ccc(-n4ccnc4)cc3)cncc2s1	0.006 µM	0.002 µM	> 10 µM
CNC(=O)c1cc2c(Oc3ccc(-c4nn[nH]n4)cc3)cncc2s1	> 1 µM	> 1 µM	
CC(C)c1ccc(Oc2cncc3sc(C(N)=O)cc23)cc1	0.047 µM	0.076 µM	34 µM
COCCOCc1ccc(Oc2cncc3sc(C(N)=O)cc23)cc1	0.006 µM	0.005 µM	
CNC(=O)c1cc2c(Oc3ccc(-c4ccccc4)cc3)cncc2s1	0.025 µM	0.009 µM	
NC(=O)c1cc2c(Oc3ccc(Cl)cc3Br)cncc2s1	0.3 µM	0.11 µM	
CNC(=O)c1cc2c(Oc3ccc(-n4cncn4)cc3)cncc2s1	0.16 µM	0.18 µM	
NC(=O)c1cc2c(Oc3ccc(N)cc3)cncc2s1	0.042 µM	0.035 µM	
CNC(=O)c1cc2c(Oc3ccc(/C=C/C(=O)NCCN(CCO)CCO)cc3)cncc2s1	0.6 µM	0.68 µM	
NC(=O)c1cc2c(Oc3ccc(I)cc3)cncc2s1	0.004 µM	0.006 µM	
CNC(=O)c1cc2c(Oc3ccc(-c4noc(C(F)(F)F)n4)cc3)cncc2s1	0.022 µM	0.028 µM	
CNC(=O)c1cc2c(Oc3ccc(C(=O)NCCN4CCOCC4)cc3)cncc2s1	0.73 µM	0.77 µM	
NC(=O)c1cc2c(Oc3ccc(Cl)c(F)c3)cncc2s1	0.01 µM	0.008 µM	
CNC(=O)c1cc2c(Oc3ccc(/C=C/C(=O)NCCN4CCOCC4)cc3)cncc2s1	0.053 µM	0.043 µM	
CNC(=O)c1cc2c(Oc3ccc(/C=C/C(=O)NCC(O)CO)cc3)cncc2s1 (stereo not drawn)	0.58 µM	0.83 µM	
NC(=O)c1cc2c(Oc3ccc(C(=O)N(C(=O)NC4CCCCC4)C4CCCCC4)cc3)cncc2s1	0.116 µM	0.115 µM	
NC(=O)c1cc2c(Oc3ccc(/C=C/C(=O)NCCN(CCO)CCO)cc3)cncc2s1	0.82 µM	0.65 µM	

Structure (SMILES)	IC50 [1]	IC50 (E-selectin)	IC50 [2]
CCOC(=O)c1cccc(Oc2cncc3sc(C(N)=O)cc23)c1	0.68 µM	0.63 µM	
NC(=O)c1cc2c(Oc3ccc(C(=O)N4CCOCC4)cc3)cncc2s1	0.83 µM	0.87 µM	
NC(=O)c1cc2c(Oc3ccc(COC4CCCCO4)cc3)cncc2s1 (stereo not drawn)	0.0014 µM	0.002 µM	
NC(=O)c1cc2c(Oc3ccc(C(=O)NCCN4CCOCC4)cc3)cncc2s1	> 1 µM	> 1 µM	
CNC(=O)c1cc2c(Oc3ccc(-c4cncn4C)cc3)cncc2s1	0.36 µM	0.15 µM	
NC(=O)c1cc2c(Oc3cccc(C(F)(F)F)c3)cncc2s1	0.76 µM	0.87 µM	
NC(=O)c1cc2c(Oc3ccc(/C=C/C(=O)NCCN4CCOCC4)cc3)cncc2s1	0.032 µM	0.034 µM	
Cc1cc(Cl)ccc1Oc1cncc2sc(C(N)=O)cc12	0.58 µM	0.37 µM	
CNC(=O)c1cc2c(Oc3ccc(-c4cccs4)cc3)cncc2s1	0.006 µM	0.005 µM	
CCOCCOCCOCC(F)(F)c1ccc(Oc2cncc3sc(C(=O)NC)cc23)cc1	0.026 µM	0.11 µM	
CCOC(=O)c1ccc(Oc2cncc3sc(C(N)=O)cc23)cc1	0.018 µM	0.02 µM	
CNC(=O)c1cc2c(Oc3ccc(C(=N)NO)cc3)cncc2s1	0.059 µM	0.013 µM	> 10 µM
NC(=O)c1cc2c(Oc3ccc(/C=C/C(=O)NCC(O)CO)cc3)cncc2s1 (stereo not drawn)	0.79 µM	> 0.715 µM	
Cc1ccc(Oc2cncc3sc(C(N)=O)cc23)cc1	0.02 µM	0.02 µM	91 µM
CCOCCOCCOCC1(c2ccc(Oc3cncc4sc(C(=O)NC)cc34)cc2)CC1			> 10 µg/mL
NC(=O)c1cc2c(Oc3cccc(Br)c3)cncc2s1	0.11 µM	0.08 µM	
CNC(=O)c1cc2c(Oc3ccc(/C=C/C(=O)NCCc4c[nH]cn4)cc3)cncc2s1	0.67 µM	0.6 µM	
